Measured values: ChEMBL document CHEMBL1122321, “Synthesis and transport applications of 3-aminobicyclo[3.2.1] octane-3-carboxylic acids” (1983)

Legend:
Format in all cases: functional
Rattus norvegicus [1] = species on record: Rattus norvegicus; experiment: Inhibition of threonine (0.5*10e-4) uptake by rat Hepatoma cells(HTC) at the specified Conc of 10 mM expressed as nM/mg of protein/min
Method in brief: (§1)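 HTC hepatoma monolayers were grown in Medium 199 (pH 7.4, 26 mM NaHCO₃, antibiotics, 5–8% FBS) under 5% CO₂/95% air and seeded 3–4 days before testing. A 1-min uptake ran in Krebs-Ringer phosphate (pH 7.4, 37 °C), then the cells were washed with ice-cold Na⁺-free choline medium. Cells were extracted with 5% TCA and counted by scintillation. Protein was measured by modified Lowry with SDS and a BSA standard.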

Mus musculus [2] = experiment: Inhibition of MeAIB(10e-4) uptake by Ehrlich cell at the specified Conc of 0.25 mM expressed as mM/kg of cell water/min
Method in brief: (§2)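 ¹⁴C-MeAIB uptake by Ehrlich ascites tumor cells propagated in Swiss white mice and washed in Na⁺-free media. Uptake ran for 1 min at 37 °C in 5% cell suspensions in Na⁺-containing Krebs-Ringer bicarbonate under 5% CO₂–O₂ (pH 7.4). Stopped by ice-cold dilution and centrifugation. ¹⁴C in the medium and in a sulfosalicylic acid cell extract was counted by liquid scintillation. Extracellular water was measured by sucrose.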

Rattus norvegicus [3] = species on record: Rattus norvegicus; experiment: Inhibition of threonine (0.5*10e-4) uptake by rat Hepatoma cells(HTC) at the specified Conc of 0.5 mM expressed as nM/mg of protein/min; method in brief: as §1
Mus musculus [4] = experiment: Inhibition of MeAIB(10e-4) uptake by Ehrlich cell at the specified Conc of 2.5 mM expressed as mM/kg of cell water/min; method in brief: as §2
Mus musculus [5] = experiment: Inhibition of MeAIB(10e-4) uptake by Ehrlich cell at the specified Conc of 10 mM expressed as mM/kg of cell water/min; method in brief: as §2
Mus musculus [6] = experiment: Inhibition of MeAIB(10e-4) uptake by Ehrlich cell at the specified Conc of 0.5 mM expressed as mM/kg of cell water/min; method in brief: as §2
Rattus norvegicus [7] = species on record: Rattus norvegicus; experiment: Inhibition of threonine (0.5*10e-4) uptake by rat Hepatoma cells(HTC) at the specified Conc of 2.5 mM expressed as nM/mg of protein/min; method in brief: as §1

Row | Structure (SMILES) | Thr uptake (Rattus norvegicus [1]) | MeAIB uptake (Mus musculus [2]) | Thr uptake (Rattus norvegicus [3]) | MeAIB uptake (Mus musculus [4]) | MeAIB uptake (Mus musculus [5]) | MeAIB uptake (Mus musculus [6]) | Thr uptake (Rattus norvegicus [7])
1 | CC(O)C(N)C(=O)O (stereo not drawn) | 0.12 | – | – | – | – | – | –
2 | N[C@]1(C(=O)O)C[C@@H]2CC[C@@H](C2)C1 | 3.45 | 0.67 | 3.81 | 0.64 | 0.61 | 0.66 | 3.52
